Source: ChEMBL document CHEMBL1667800, “Synthesis, DNA/RNA affinity and antitumour activity of new aromatic diamidines linked by 3,4-ethylenedioxythiophene” (Eur J Med Chem, 2011)
Activity calls are given as the source filed them. The rule behind the calls is not given here.

system: MCF7; experiment: Cytotoxicity against human MCF7 cells after 72 hrs by MTT assay; assay type: functional; details: MCF7, 72 h
Outline: (§1)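 Cells were seeded at 2 × 10^4 cells/mL and attached overnight at 37 °C, 5% CO2. They were then exposed for 72 h to compounds from aqueous stocks (working solutions 10^-3–10^-6 mol dm^-3). MTT was added for 4 h at 37 °C, formazan dissolved in DMSO, and absorbance read at 570 nm. GI50 is the mean ± SD of three independent experiments run in triplicate.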

SMILES	GI50 [µM]
Cl.Cl.c1cc(-c2sc(-c3ccc(C4=NCCN4)cc3)c3c2OCCO3)ccc1C1=NCCN1	2.7

system: HeLa; experiment: Induction of cell cycle arrest in human HeLa assessed as accumulation at S-phase at 1x10'-6 M after 48 hrs by FACS analysis (RVb = 30.4+/-3.7%); assay type: functional; details: not given

SMILES	Activity [%]
Cl.Cl.c1cc(-c2sc(-c3ccc(C4=NCCN4)cc3)c3c2OCCO3)ccc1C1=NCCN1	33.1

system: Calf thymus DNA; experiment: Binding affinity to calf thymus DNA assessed as melting temperature at compound over DNA molar ratio of 0.2 at pH 7 by thermal denaturation assay; assay type: nucleic-acid assay; details: Bos taurus
Outline: (§2)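 Thermal melting of ds-polynucleotide (ct-DNA or poly A-poly U) alone and with compound at the given r, Na-cacodylate pH 7.0, I = 0.05 mol dm^-3. Absorbance at 260 nm was followed versus temperature, with compound absorbance subtracted and the curve normalized. Tm was taken from the first-derivative maximum or by tangent. ΔTm = Tm(complex) − Tm(free nucleic acid).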

SMILES	ΔTm [°C]
Cl.Cl.c1cc(-c2sc(-c3ccc(C4=NCCN4)cc3)c3c2OCCO3)ccc1C1=NCCN1	14.3

system: MIA PaCa-2; experiment: Cytotoxicity against human MIAPaCa2 cells after 72 hrs by MTT assay; assay type: functional; details: MIA PaCa-2, 72 h; outline: as §1

SMILES	GI50 [µM]
Cl.Cl.c1cc(-c2sc(-c3ccc(C4=NCCN4)cc3)c3c2OCCO3)ccc1C1=NCCN1	9

system: HeLa; experiment: Induction of cell cycle arrest in human HeLa assessed as accumulation at G2/M-phase at 5x10'-6 M after 24 hrs by FACS analysis (RVb = 10.1+/-3.4%); assay type: functional; details: not given

SMILES	Activity [%]
Cl.Cl.c1cc(-c2sc(-c3ccc(C4=NCCN4)cc3)c3c2OCCO3)ccc1C1=NCCN1	17.6

system: Calf thymus DNA; experiment: Binding affinity to calf thymus DNA assessed as melting temperature at compound over DNA molar ratio of 0.3 at pH 7 by thermal denaturation assay; assay type: nucleic-acid assay; details: Bos taurus; outline: as §2

SMILES	ΔTm [°C]
Cl.Cl.c1cc(-c2sc(-c3ccc(C4=NCCN4)cc3)c3c2OCCO3)ccc1C1=NCCN1	> 16

system: HeLa; experiment: Induction of cell cycle arrest in human HeLa assessed as accumulation at G0/G1-phase at 1x10'-6 M after 48 hrs by FACS analysis (RVb = 61.2+/-2.3%); assay type: functional; details: not given

SMILES	Activity [%]
Cl.Cl.c1cc(-c2sc(-c3ccc(C4=NCCN4)cc3)c3c2OCCO3)ccc1C1=NCCN1	59.6

system: HeLa; experiment: Induction of cell cycle arrest in human HeLa assessed as accumulation at G0/G1-phase at 5x10'-6 M after 48 hrs by FACS analysis (RVb = 61.2+/-2.3%); assay type: functional; details: not given

SMILES	Activity [%]
Cl.Cl.c1cc(-c2sc(-c3ccc(C4=NCCN4)cc3)c3c2OCCO3)ccc1C1=NCCN1	44.2

system: Caco-2; experiment: Cytotoxicity against human Caco2 cells after 72 hrs by MTT assay; assay type: functional; details: Caco-2, 72 h; outline: as §1

SMILES	GI50 [µM]
Cl.Cl.c1cc(-c2sc(-c3ccc(C4=NCCN4)cc3)c3c2OCCO3)ccc1C1=NCCN1	3.1

system: HeLa; experiment: Induction of cell cycle arrest in human HeLa assessed as accumulation at G2/M-phase at 1x10'-6 M after 24 hrs by FACS analysis (RVb = 10.1+/-3.4%); assay type: functional; details: not given

SMILES	Activity [%]
Cl.Cl.c1cc(-c2sc(-c3ccc(C4=NCCN4)cc3)c3c2OCCO3)ccc1C1=NCCN1	14.4

system: HeLa; experiment: Induction of cell cycle arrest in human HeLa assessed as accumulation at S-phase at 1x10'-6 M after 24 hrs by FACS analysis (RVb = 27.7+/-4.2%); assay type: functional; details: not given

SMILES	Activity [%]
Cl.Cl.c1cc(-c2sc(-c3ccc(C4=NCCN4)cc3)c3c2OCCO3)ccc1C1=NCCN1	30.2

system: Calf thymus DNA; experiment: Binding affinity to calf thymus DNA assessed as hyperchromic effect at compound over DNA molar ratio of 0.5 by UV-Vis spectra; assay type: nucleic-acid assay; details: Bos taurus; in the assay text read “hypochromic effect” for “hyperchromic effect”
Outline: (§3)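 UV-Vis titration of compound (c = 1.97 × 10^-5 mol dm^-3 in the shown example) with ct-DNA. Na-cacodylate buffer, pH 7.0, I = 0.05 mol dm^-3, 1 cm quartz cuvette. Absorbance at the maximum was tracked against c(ct-DNA). Ks and n were obtained by non-linear least-squares Scatchard fitting.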

SMILES	Activity
Cl.Cl.c1cc(-c2sc(-c3ccc(C4=NCCN4)cc3)c3c2OCCO3)ccc1C1=NCCN1	Active

system: Calf thymus DNA; experiment: Binding affinity to calf thymus DNA assessed as melting temperature at compound over DNA molar ratio of 0.1 at pH 7 by thermal denaturation assay; assay type: nucleic-acid assay; details: Bos taurus; outline: as §2

SMILES	ΔTm [°C]
Cl.Cl.c1cc(-c2sc(-c3ccc(C4=NCCN4)cc3)c3c2OCCO3)ccc1C1=NCCN1	10.8

system: HeLa; experiment: Induction of cell cycle arrest in human HeLa assessed as accumulation at S-phase at 1x10'-6 M after 72 hrs by FACS analysis (RVb = 28.8+/-3.2%); assay type: functional; details: not given

SMILES	Activity [%]
Cl.Cl.c1cc(-c2sc(-c3ccc(C4=NCCN4)cc3)c3c2OCCO3)ccc1C1=NCCN1	25.9

system: HeLa; experiment: Induction of cell cycle arrest in human HeLa assessed as accumulation at G0/G1-phase at 5x10'-6 M after 72 hrs by FACS analysis (RVb = 63.4+/-3.2%); assay type: functional; details: not given

SMILES	Activity [%]
Cl.Cl.c1cc(-c2sc(-c3ccc(C4=NCCN4)cc3)c3c2OCCO3)ccc1C1=NCCN1	46.4

system: not listed separately; experiment: Cytotoxicity against MDCK cells after 72 hrs by MTT assay; assay type: cell-based, Canis lupus familiaris; details: dog; outline: as §1

SMILES	GI50 at 72 h [µM]
Cl.Cl.c1cc(-c2sc(-c3ccc(C4=NCCN4)cc3)c3c2OCCO3)ccc1C1=NCCN1	17

system: HeLa; experiment: Induction of cell cycle arrest in human HeLa assessed as accumulation at G2/M-phase at 5x10'-6 M after 72 hrs by FACS analysis (RVb = 7.8+/-3.1%); assay type: functional; details: not given

SMILES	Activity [%]
Cl.Cl.c1cc(-c2sc(-c3ccc(C4=NCCN4)cc3)c3c2OCCO3)ccc1C1=NCCN1	21.1

system: HeLa; experiment: Induction of cell cycle arrest in human HeLa assessed as accumulation at G2/M-phase at 1x10'-6 M after 72 hrs by FACS analysis (RVb = 7.8+/-3.1%); assay type: functional; details: not given

SMILES	Activity [%]
Cl.Cl.c1cc(-c2sc(-c3ccc(C4=NCCN4)cc3)c3c2OCCO3)ccc1C1=NCCN1	11.9

system: Calf thymus DNA; experiment: Binding affinity to calf thymus DNA minor groove assessed as DNA CD band at compound over DNA molar ratio of < 0.2 by circular dichroism titration; assay type: nucleic-acid assay; details: Bos taurus
Outline: (§4)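 CD titration of polynucleotide (2.0 × 10^-5 mol dm^-3, as phosphate) with added compound over a range of r = [compound]/[polynucleotide]. Na-cacodylate buffer, pH 7.0, I = 0.05 mol dm^-3, 1 cm quartz cuvette. ct-DNA was sonicated and filtered before use. Changes in the polynucleotide CD band and induced CD bands were followed.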

SMILES	Activity
Cl.Cl.c1cc(-c2sc(-c3ccc(C4=NCCN4)cc3)c3c2OCCO3)ccc1C1=NCCN1	Active

system: HeLa; experiment: Cytotoxicity against human HeLa cells after 72 hrs by MTT assay; assay type: functional; details: not given; outline: as §1

SMILES	GI50 [µM]
Cl.Cl.c1cc(-c2sc(-c3ccc(C4=NCCN4)cc3)c3c2OCCO3)ccc1C1=NCCN1	1.5

system: HeLa; experiment: Induction of cell cycle arrest in human HeLa assessed as accumulation at G2/M-phase at 5x10'-6 M after 48 hrs by FACS analysis (RVb = 8.4+/-3.9%); assay type: functional; details: not given

SMILES	Activity [%]
Cl.Cl.c1cc(-c2sc(-c3ccc(C4=NCCN4)cc3)c3c2OCCO3)ccc1C1=NCCN1	18.5

system: HEp-2; experiment: Cytotoxicity against human Hep2 cells after 72 hrs by MTT assay; assay type: functional; details: HEp-2, 72 h; outline: as §1

SMILES	GI50 [µM]
Cl.Cl.c1cc(-c2sc(-c3ccc(C4=NCCN4)cc3)c3c2OCCO3)ccc1C1=NCCN1	3

system: HeLa; experiment: Induction of cell cycle arrest in human HeLa assessed as accumulation at S-phase at 5x10'-6 M after 24 hrs by FACS analysis (RVb = 27.7+/-4.2%); assay type: functional; details: not given

SMILES	Activity [%]
Cl.Cl.c1cc(-c2sc(-c3ccc(C4=NCCN4)cc3)c3c2OCCO3)ccc1C1=NCCN1	29.1

system: HeLa; experiment: Induction of cell cycle arrest in human HeLa assessed as accumulation at G0/G1-phase at 5x10'-6 M after 24 hrs by FACS analysis (RVb = 62.2+/-4.4%); assay type: functional; details: not given

SMILES	Activity [%]
Cl.Cl.c1cc(-c2sc(-c3ccc(C4=NCCN4)cc3)c3c2OCCO3)ccc1C1=NCCN1	53.3

system: AGS; experiment: Cytotoxicity against human AGS cells after 72 hrs by MTT assay; assay type: functional; details: not given; outline: as §1

SMILES	GI50 [µM]
Cl.Cl.c1cc(-c2sc(-c3ccc(C4=NCCN4)cc3)c3c2OCCO3)ccc1C1=NCCN1	4.3

system: HeLa; experiment: Induction of cell cycle arrest in human HeLa assessed as accumulation at S-phase at 5x10'-6 M after 48 hrs by FACS analysis (RVb = 30.4+/-3.7%); assay type: functional; details: not given

SMILES	Activity [%]
Cl.Cl.c1cc(-c2sc(-c3ccc(C4=NCCN4)cc3)c3c2OCCO3)ccc1C1=NCCN1	37.3

system: Calf thymus DNA; experiment: Binding affinity to calf thymus DNA assessed as DNA CD band at compound over DNA molar ratio of > 0.2 by circular dichroism titration; assay type: nucleic-acid assay; details: Bos taurus; outline: as §4

SMILES	Activity
Cl.Cl.c1cc(-c2sc(-c3ccc(C4=NCCN4)cc3)c3c2OCCO3)ccc1C1=NCCN1	Active

system: HeLa; experiment: Induction of cell cycle arrest in human HeLa assessed as accumulation at G2/M-phase at 1x10'-6 M after 48 hrs by FACS analysis (RVb = 8.4+/-3.9%); assay type: functional; details: not given

SMILES	Activity [%]
Cl.Cl.c1cc(-c2sc(-c3ccc(C4=NCCN4)cc3)c3c2OCCO3)ccc1C1=NCCN1	7.3

system: Calf thymus DNA; experiment: Binding affinity to calf thymus DNA assessed as batochromic effect at compound over DNA molar ratio of 0.2 by fluorimetric titration; assay type: nucleic-acid assay; details: Bos taurus
Outline: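 Fluorimetric titration of compound (about 1.0 × 10^-6 mol dm^-3) with ct-DNA. Excitation above 360 nm to avoid inner-filter effects. Na-cacodylate buffer, pH 7.0, I = 0.05 mol dm^-3. Emission at the maximum was plotted against c(ct-DNA). Ks and n were obtained by non-linear Scatchard fitting.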

SMILES	Activity
Cl.Cl.c1cc(-c2sc(-c3ccc(C4=NCCN4)cc3)c3c2OCCO3)ccc1C1=NCCN1	Active

system: HeLa; experiment: Induction of cell cycle arrest in human HeLa assessed as accumulation at S-phase at 5x10'-6 M after 72 hrs by FACS analysis (RVb = 28.8+/-3.2%); assay type: functional; details: not given

SMILES	Activity [%]
Cl.Cl.c1cc(-c2sc(-c3ccc(C4=NCCN4)cc3)c3c2OCCO3)ccc1C1=NCCN1	32.5

system: HeLa; experiment: Induction of cell cycle arrest in human HeLa assessed as accumulation at G0/G1-phase at 1x10'-6 M after 72 hrs by FACS analysis (RVb = 63.4+/-3.2%); assay type: functional; details: not given

SMILES	Activity [%]
Cl.Cl.c1cc(-c2sc(-c3ccc(C4=NCCN4)cc3)c3c2OCCO3)ccc1C1=NCCN1	62.2

system: HeLa; experiment: Induction of cell cycle arrest in human HeLa assessed as accumulation at G0/G1-phase at 1x10'-6 M after 24 hrs by FACS analysis (RVb = 62.2+/-4.4%); assay type: functional; details: not given

SMILES	Activity [%]
Cl.Cl.c1cc(-c2sc(-c3ccc(C4=NCCN4)cc3)c3c2OCCO3)ccc1C1=NCCN1	55.4

system: Nucleic Acid; experiment: Binding affinity to polu A-poly U assessed as melting temperature at compound over DNA molar ratio of 0.3 at pH 7 by thermal denaturation assay; assay type: nucleic-acid assay; details: not given; outline: as §2

SMILES	ΔTm [°C]
Cl.Cl.c1cc(-c2sc(-c3ccc(C4=NCCN4)cc3)c3c2OCCO3)ccc1C1=NCCN1	17

system: Calf thymus DNA; experiment: Binding affinity to calf thymus DNA assessed as batochromic effect at compound over DNA molar ratio of 0.2 by UV-Vis spectra; assay type: nucleic-acid assay; details: Bos taurus; outline: as §3

SMILES	Activity
Cl.Cl.c1cc(-c2sc(-c3ccc(C4=NCCN4)cc3)c3c2OCCO3)ccc1C1=NCCN1	Active

system: NCI-H358; experiment: Cytotoxicity against human NCI-H358 cells after 72 hrs by MTT assay; assay type: functional; details: NCI-H358, 72 h; outline: as §1

SMILES	GI50 [µM]
Cl.Cl.c1cc(-c2sc(-c3ccc(C4=NCCN4)cc3)c3c2OCCO3)ccc1C1=NCCN1	4.1
